The results in this text go back to ChEMBL document CHEMBL2384903, “Highly efficient biocompatible neuroprotectants with dual activity as antioxidants and P2Y receptor agonists” (J Med Chem, 2013).

The source made the active and inactive calls. No cut-off for these calls is given here. Bounds are passed on as bounds.

A short description of series [1]: Antioxidant activity assessed as free radical scavenging activity after 7 mins by ABTS radical cation decolorization assay. The format is functional. In outline:
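ABTS•+ is made from 7 mM ABTS and 2.45 mM persulfate (final), left in the dark at RT for 12–16 h, then diluted in water pH 7.4 to A734 0.80. It is mixed with compound or Trolox standard (final 0–60 μM), and A734 is read at exactly 7 min. Percent inhibition is plotted against concentration, with solvent blanks. Each run is done at least three times, in triplicate.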

In series [2] the test system is PC-12. As to the kind of experiment: Antioxidant activity in rat PC12 cells assessed as inhibition of Fe2+-induced ROS production at 100 uM after 1 hr by DCFH-DA staining-based fluorometric analysis relative to control. The format is functional. The settings on record: PC-12, 1 h. Put shortly: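 PC12 cells in DMEM were seeded 24 h, loaded 20 min with diluted DCFH-DA and washed. Nucleotides were then added at 0.2−200 μM final. Oxidation was started with FeSO4 at 0.16 μM final and plates were incubated 1 h at 37 °C. DCF fluorescence was read at 485/530 nm, and percent inhibition of ROS was taken against untreated oxidized control.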

Series [3] concerns PC-12. Kind of series: Antioxidant activity in rat PC12 cells assessed as inhibition of Fe2+-induced ROS production after 1 hr by DCFH-DA staining-based fluorometric analysis. It is filed as functional, cell-based. In outline:
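PC12 cells grown in DMEM, seeded 24 h. Loaded with DCFH-DA (ethanol stock diluted 100-fold in PBS) for 20 min, then probe removed. Nucleotides added at final 0.2–200 μM, and oxidation started with FeSO4 at final 0.16 μM. Fluorescence at 485/530 nm read during 1 h at 37 °C. […] Mean ± SD of two experiments.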

A short description of series [4]: Antioxidant activity assessed as inhibiton of Fe2+-induced Fenton reaction-mediated hydroxyl radical formation from H2O2 measured for 150 secs by ESR analysis in presence of DMPO. It is filed as functional. In outline: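 Spin-trap ESR run at room temperature, final volume 100 μL. 5–500 μM compound is combined with ammonium iron(II) sulfate (1 mM stock) and Tris pH 7.4. After 30 s mixing, DMPO (100 mM stock) and H2O2 (100 mM stock) are added, with final pH 7.2–7.4. Spectrum is recorded 150 s after H2O2 at 9.76 GHz, 6.35 mW. Mean ± SD of three experiments.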

The target in another series is P2Y purinoceptor 1 (Homo sapiens, UniProt P47900). Kind of series: Agonist activity at human GFP-tagged P2Y1R transfected in human 1321N1 cells assessed as induction of intracellular calcium mobilization by fluorescence assay. The format is functional, cell-based.
A short description of series [5]: Half life in human serum at 0.1 mg after 6 hrs by HPLC analysis. The format is ADME, cell-free. Put shortly: (§1)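 0.1 mg compound in water was mixed with human blood serum and RPMI-1640 medium (1:3 serum:medium) and incubated at 37 °C for 0−24 h. Remaining intact nucleotide was quantified from the change in its HPLC peak integration over time.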
Series [6] can be described thus: Neuroprotective activity in rat primary cortical neurons assessed as decrease in FeSO4-induced oxidative stress measured cell viability after 24 hrs by MTT assay. The format is functional, cell-based. Conditions: Cerebral cortex neuron. In outline: (§2)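 Cortical neurons came from 1-day-old rat brain, were trypsin-dissociated and plated on polyornithine. They were grown in serum-free DMEM/F12 with B-27, then Ara-C treated for 48 h. Cells were treated with 0.01−5 μM nucleotide before FeSO4 (3 μM final) for 24 h. MTT 1 mg/mL was applied for 2 h at 37 °C, formazan dissolved in DMSO, absorbance read at 550 nm. Viability was expressed relative to vehicle control, mean ± SD of three independent experiments in triplicate.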

The nature of series [7]: Neuroprotective activity in rat primary cortical neurons assessed as decrease in FeSO4-induced oxidative stress measured cell vitality at 1 uM after 24 hrs by MTT assay relative to control. The format is functional, cell-based. The settings on record: Cerebral cortex neuron. Also noted: scale not given: the % may be the effect or the level left. Put shortly: as §2
A short description of series [8]: Metabolic stability in human serum assessed as compound remaining at 0.1 mg after 6 hrs by HPLC analysis. The format is ADME, cell-free. Conditions: read-out: Stability. Put shortly:
as §1

For the next series, the target named is T1, P2Y purinoceptor 11 (Homo sapiens, UniProt Q96G91).
T1 sequence (Q96G91 whole entry): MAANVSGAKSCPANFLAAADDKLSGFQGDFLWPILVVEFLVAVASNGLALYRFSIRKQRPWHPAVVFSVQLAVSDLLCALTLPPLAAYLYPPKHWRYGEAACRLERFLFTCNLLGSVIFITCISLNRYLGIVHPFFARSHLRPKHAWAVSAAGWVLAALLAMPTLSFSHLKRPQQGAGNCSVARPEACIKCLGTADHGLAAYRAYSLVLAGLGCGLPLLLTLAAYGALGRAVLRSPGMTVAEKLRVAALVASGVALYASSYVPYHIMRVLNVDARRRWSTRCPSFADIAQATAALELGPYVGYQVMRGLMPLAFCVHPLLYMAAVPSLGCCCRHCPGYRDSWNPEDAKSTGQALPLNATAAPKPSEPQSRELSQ
Kind of series: Agonist activity at human GFP-tagged P2Y11R transfected in human 1321N1 cells assessed as induction of intracellular calcium mobilization by fluorescence assay. The format is functional, cell-based. Conditions: read-out: EC50.

Series [9] has as its target P2Y purinoceptor 12 (Rattus norvegicus) (UniProt Q9EPX4). Kind of series: Agonist activity at P2Y12R in rat PC12 cells assessed as decrease in FeSO4-induced ROS formation at 0.04 to 100 uM after 1 hr by DCFH-DA staining-based fluorometric analysis in presence of P2Y12R antagonist 2-MeS-AMP. It is filed as cell-based. The settings on record: PC-12. In outline:
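PC12 cells seeded 24 h in DMEM, pretreated with 50 μM 2-MeS-AMP for 20 min, then loaded with DCFH-DA (stock 2 mg/mL in ethanol, diluted 100-fold in PBS) for 20 min and washed. Test agent added at 0.04−100 μM final. Oxidation started with FeSO4 at 0.16 μM final. Incubated 1 h at 37 °C, fluorescence read at 485/530 nm. Inhibition of ROS compared with control lacking antagonist.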

For another series, the species on record is Homo sapiens. Kind of series: Selectivity ratio of EC50 for human GFP-tagged P2Y11R to EC50 for human GFP-tagged P2Y1R. Put shortly:
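1321N1 astrocytoma cells stably expressing human P2Y1-GFP or P2Y11-GFP were loaded with 2 μM fura-2 AM plus 0.02% pluronic acid in HEPES-buffered saline pH 7.4 for 30 min at 37 °C. They were then superfused at 37 °C with graded agonist concentrations. [Ca2+]i was read as the F340/F380 ratio (510 nm emission) in GFP-positive cells, at least 40 cells per point. EC50 came from concentration–response curves, n = 3.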

P2Y purinoceptor 12 (Rattus norvegicus), sequence (Q9EPX4 whole entry): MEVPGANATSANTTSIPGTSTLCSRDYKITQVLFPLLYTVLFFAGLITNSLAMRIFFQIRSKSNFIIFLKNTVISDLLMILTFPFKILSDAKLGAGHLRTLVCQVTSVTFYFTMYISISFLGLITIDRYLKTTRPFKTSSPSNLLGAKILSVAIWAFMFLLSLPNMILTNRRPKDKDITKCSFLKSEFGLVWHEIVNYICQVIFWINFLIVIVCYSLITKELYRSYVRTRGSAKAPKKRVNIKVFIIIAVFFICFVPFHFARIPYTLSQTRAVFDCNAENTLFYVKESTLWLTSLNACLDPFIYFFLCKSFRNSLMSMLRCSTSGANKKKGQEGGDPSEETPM
P2Y purinoceptor 1, sequence (P47900 whole entry): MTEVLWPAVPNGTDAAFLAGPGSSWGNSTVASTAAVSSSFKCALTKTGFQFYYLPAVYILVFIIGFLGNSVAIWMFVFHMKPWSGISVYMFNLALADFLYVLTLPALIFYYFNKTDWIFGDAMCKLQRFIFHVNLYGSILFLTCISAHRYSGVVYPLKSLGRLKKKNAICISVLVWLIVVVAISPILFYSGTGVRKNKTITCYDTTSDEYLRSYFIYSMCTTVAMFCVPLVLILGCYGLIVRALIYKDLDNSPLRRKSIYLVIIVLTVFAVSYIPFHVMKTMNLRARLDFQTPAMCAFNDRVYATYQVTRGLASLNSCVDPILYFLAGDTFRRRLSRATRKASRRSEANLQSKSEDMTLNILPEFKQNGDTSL

Consider `Nc1ncnc2c1ncn2[C@@H]1O[C@H](COP(=O)(O)OP(=O)(O)OP(=O)(O)O)[C@@H](O)[C@H]1O` [ADENOSINE TRIPHOSPHATE], for which the IC50 in [1] is 60 µM; in the series with PC-12 [3] (pc-12) it was “Not Active”; in series [4], > 500 µM. The inhibition at 100 µM with PC-12 [2] stood at 45%.
In the case of `B[P@@](=O)(OC[C@H]1O[C@@H](n2cnc3c(N)nc(Cl)nc32)[C@H](O)[C@@H]1O)OP(=O)(O)O`, the EC50 on P2Y purinoceptor 1 turned out to be 0.007 µM; in series [6], 0.17 µM; on P2Y purinoceptor 11, 3.68 µM. For the same compound, the IC50 in series [1] is 40 µM; with PC-12 [3] (Rattus norvegicus, PC-12, 1 h, read-out: IC50) it was 0.08 µM; in series [4], 175 µM. The half-life in series [5] is 7 h. Besides, in series [7], the Activity is < 60%. Moreover, the remaining at 6 h in [8] was 53%. Moreover, in series [9], the result was inactive. In addition, in the series filed under Homo sapiens, the Ratio EC50 is < 530.
